This note sets out measurements from ChEMBL document CHEMBL1145935, “Novel sst(4)-selective somatostatin (SRIF) agonists. 4. Three-dimensional consensus structure by NMR” (J Med Chem, 2003).

For assay [1], the target named is Somatostatin receptor type 4 (Homo sapiens, UniProt P31391). Nature of the assay: Binding affinity towards human Somatostatin receptor type 4 using 125I-[Leu8,DTrp22,Tyr25]SRIF-28 as radioligand.
In assay [2] the target is Somatostatin receptor type 5 (Homo sapiens, UniProt P35346). Briefly: Binding affinity towards human Somatostatin receptor type 5 using 125I-[Leu8,DTrp22,Tyr25]SRIF-28 as radioligand. Summed up:
(§1)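 Competitive radioligand displacement on cloned somatostatin receptors, with non-selective 125I-[Leu8,DTrp22,Tyr25]SRIF-28 as the tracer. IC50 (nM) is taken from the displacement curves. Separate determinations are listed individually, or their number is given in parentheses.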

The target of assay [3] is Somatostatin receptor type 2 (Homo sapiens, UniProt P30874). Nature of the assay: Binding affinity towards human Somatostatin receptor type 2 using 125I-[Leu8,DTrp22,Tyr25]SRIF-28 as radioligand. In short, it runs like this: as §1
Somatostatin receptor type 2, sequence (P30874 whole entry): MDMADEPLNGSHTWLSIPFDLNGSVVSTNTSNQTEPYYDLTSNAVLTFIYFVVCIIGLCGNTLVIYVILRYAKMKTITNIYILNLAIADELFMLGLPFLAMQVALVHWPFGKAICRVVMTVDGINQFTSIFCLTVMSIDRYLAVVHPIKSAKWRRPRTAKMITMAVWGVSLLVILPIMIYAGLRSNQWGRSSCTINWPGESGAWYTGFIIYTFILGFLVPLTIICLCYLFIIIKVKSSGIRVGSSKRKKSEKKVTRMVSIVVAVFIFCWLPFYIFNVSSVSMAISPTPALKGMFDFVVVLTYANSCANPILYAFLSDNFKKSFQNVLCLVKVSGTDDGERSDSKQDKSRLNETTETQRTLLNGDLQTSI
Assay [4] concerns the target Somatostatin receptor type 3 (Homo sapiens, UniProt P32745). Briefly: Binding affinity towards human Somatostatin receptor type 3 using 125I-[Leu8,DTrp22,Tyr25]SRIF-28 as radioligand. In short, it runs like this: as §1
For assay [5], the target named is Somatostatin receptor type 1 (Homo sapiens, UniProt P30872). Briefly: Binding affinity towards human Somatostatin receptor type 1 using 125I-[Leu8,DTrp22,Tyr25]SRIF-28 as radioligand. In short, it runs like this: as §1
Somatostatin receptor type 1, sequence (P30872 whole entry): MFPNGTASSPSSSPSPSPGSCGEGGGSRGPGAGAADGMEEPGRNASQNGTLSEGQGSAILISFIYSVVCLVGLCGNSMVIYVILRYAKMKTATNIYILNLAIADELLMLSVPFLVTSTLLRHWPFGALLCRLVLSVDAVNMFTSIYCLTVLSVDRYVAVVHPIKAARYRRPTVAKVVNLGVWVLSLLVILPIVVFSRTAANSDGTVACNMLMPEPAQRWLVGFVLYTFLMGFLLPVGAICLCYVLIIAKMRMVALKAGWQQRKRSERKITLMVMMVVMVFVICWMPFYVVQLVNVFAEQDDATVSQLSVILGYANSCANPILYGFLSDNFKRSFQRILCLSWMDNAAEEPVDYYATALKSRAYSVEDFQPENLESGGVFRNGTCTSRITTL

As usually defined, the IC50 is the concentration that gives 50% inhibition.

Each structure is given as a SMILES string. Values joined by “and” are separate entries in the source; they are usually repeats but may differ in a detail not shown here. Identical values can stand only once. Some results are limits rather than exact numbers.

Somatostatin receptor type 4, sequence (P31391 whole entry): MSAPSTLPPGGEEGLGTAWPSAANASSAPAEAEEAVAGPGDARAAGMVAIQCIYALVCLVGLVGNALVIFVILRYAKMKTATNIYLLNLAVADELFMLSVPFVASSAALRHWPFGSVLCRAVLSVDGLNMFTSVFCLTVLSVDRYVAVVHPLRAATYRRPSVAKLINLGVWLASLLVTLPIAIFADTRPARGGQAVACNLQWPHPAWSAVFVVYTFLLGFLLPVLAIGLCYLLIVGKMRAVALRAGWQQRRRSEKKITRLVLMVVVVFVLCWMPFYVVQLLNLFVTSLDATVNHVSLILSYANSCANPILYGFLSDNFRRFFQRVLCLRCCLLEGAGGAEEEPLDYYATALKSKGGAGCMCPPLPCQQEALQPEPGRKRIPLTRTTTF
Somatostatin receptor type 3, sequence (P32745 whole entry): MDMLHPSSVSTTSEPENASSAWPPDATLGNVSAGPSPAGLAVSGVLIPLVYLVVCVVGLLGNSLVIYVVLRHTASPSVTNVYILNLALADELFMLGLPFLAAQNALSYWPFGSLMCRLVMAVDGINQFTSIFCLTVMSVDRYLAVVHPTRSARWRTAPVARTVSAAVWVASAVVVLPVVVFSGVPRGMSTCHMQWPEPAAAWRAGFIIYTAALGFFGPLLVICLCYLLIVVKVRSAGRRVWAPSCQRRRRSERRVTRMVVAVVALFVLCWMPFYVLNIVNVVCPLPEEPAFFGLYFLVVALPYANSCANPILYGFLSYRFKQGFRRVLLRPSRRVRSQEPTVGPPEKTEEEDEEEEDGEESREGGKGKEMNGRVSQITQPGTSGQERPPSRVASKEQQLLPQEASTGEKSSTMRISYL
Somatostatin receptor type 5, sequence (P35346 whole entry): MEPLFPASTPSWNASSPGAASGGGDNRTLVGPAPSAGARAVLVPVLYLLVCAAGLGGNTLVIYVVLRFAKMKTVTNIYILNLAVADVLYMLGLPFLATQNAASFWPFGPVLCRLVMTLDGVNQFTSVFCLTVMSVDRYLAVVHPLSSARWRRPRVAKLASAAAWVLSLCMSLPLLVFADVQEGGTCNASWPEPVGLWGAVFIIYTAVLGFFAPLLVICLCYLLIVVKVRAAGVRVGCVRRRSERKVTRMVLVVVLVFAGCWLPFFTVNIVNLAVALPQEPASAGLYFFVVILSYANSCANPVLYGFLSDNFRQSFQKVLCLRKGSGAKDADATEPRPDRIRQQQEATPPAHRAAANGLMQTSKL

Regarding `C[C@@H](O)[C@@H]1NC(=O)[C@H](CCCCN)NC(=O)[C@H]([C@@H](C)c2ccc3ccccc3c2)NC(=O)[C@H](Cc2ccc(O)cc2)NC(=O)[C@H](Cc2ccccc2)NC(=O)[C@@H](N)CSSC[C@@H](C(=O)O)NC(=O)[C@H](Cc2ccccc2)NC1=O`, the IC50 in assay [1] was 2.8 nM; in assay [2], 360 nM; in assay [3], 194 nM; in assay [4], 825 nM.
With `C[C@@H](O)[C@@H]1NC(=O)[C@H](CCCCN)NC(=O)[C@H]([C@@H](C)c2ccc3ccccc3c2)NC(=O)[C@H](Cc2ccc(O)cc2)NC(=O)[C@H](Cc2ccccc2)NC(=O)[C@H](N)CSSC[C@@H](C(=O)O)NC(=O)[C@H](Cc2ccccc2)NC1=O`, the IC50 in assay [5] was over 10000 nM; in assay [1], 3.5 nM; in assay [2] it was 668 nM; in assay [3], 339 nM; in assay [4], 664 nM.
The corresponding values for `C[C@H](c1ccc2ccccc2c1)[C@@H]1NC(=O)[C@H](Cc2ccc(O)cc2)NC(=O)[C@H](Cc2ccccc2)NC(=O)[C@H](N)CSSC[C@@H](C(=O)O)NC(=O)[C@H](Cc2ccccc2)NC(=O)[C@H]([C@@H](C)O)NC(=O)[C@H](CCCCN)NC1=O` are 410 nM, 2.3 nM, 18 nM, 30 nM and 18 nM.
Take `C[C@@H]1NC(=O)[C@H](Cc2ccccc2)NC(=O)[C@@H](N)CSSC[C@@H](C(=O)O)NC(=O)[C@H](C)NC(=O)[C@H]([C@@H](C)O)NC(=O)[C@H](CCCCN)NC(=O)[C@@H](Cc2c[nH]c3ccccc23)NC1=O`: the IC50 in assay [5] is over 10000 nM; in assay [2], over 1000 nM; in assay [3], > 1000 nM and 962 nM; in assay [4] it was over 10000 nM.
Turning to `C[C@@H]1NC(=O)[C@H](Cc2ccccc2)NC(=O)[C@@H](N)CSSC[C@@H](C(=O)O)NC(=O)[C@H](C)NC(=O)[C@H]([C@@H](C)O)NC(=O)[C@H](CCCCN)NC(=O)[C@H](Cc2c[nH]c3ccccc23)NC1=O`, the half-maximal inhibitory concentration (IC50) in assay [5] is over 10000 nM; in assay [2], over 1000 nM; in assay [3], over 10000 nM; in assay [4] it was over 10000 nM.
Consider `C[C@@H](O)[C@@H]1NC(=O)[C@H](CCCCN)NC(=O)[C@H](Cc2c[nH]c3ccccc23)NC(=O)N(C)[C@@H](C(=O)c2ccccc2)NC(=O)[C@@H](Cc2ccccc2)NC(=O)[C@@H](N)CSSC[C@@H](C(=O)O)NC(=O)[C@H](Cc2ccccc2)NC1=O` (stereo in doubt), for which the IC50 in assay [5] was over 10000 nM; in assay [1] it was 5.4 nM; in assay [2] it was over 1000 nM; in assay [3], over 1000 nM; in assay [4] it was 403 nM.
`C[C@@H](O)[C@@H]1NC(=O)[C@H](CCCCN)NC(=O)[C@@H](Cc2c[nH]c3ccccc23)NC(=O)N(C)[C@H](C(=O)c2ccccc2)NC(=O)[C@H](Cc2ccccc2)NC(=O)[C@@H](N)CSSC[C@@H](C(=O)O)NC(=O)[C@H](Cc2ccccc2)NC1=O` (stereo in doubt): the IC50 is over 10000 nM in assay [5]; 153 nM in assay [1]; over 1000 nM in assay [2]; over 1000 nM in assay [3]; over 1000 nM in assay [4].
Take `C[C@@H](O)[C@@H]1NC(=O)[C@H](CCCCN)NC(=O)[C@H](Cc2c[nH]c3ccccc23)NC(=O)N(C)[C@H](C(=O)c2ccccc2)NC(=O)[C@H](Cc2ccccc2)NC(=O)[C@@H](N)CSSC[C@@H](C(=O)O)NC(=O)[C@H](Cc2ccccc2)NC1=O` (stereo in doubt): the IC50 in assay [5] is over 10000 nM; in assay [1] it was 133 nM; in assay [2] it was over 1000 nM; in assay [3], over 1000 nM; in assay [4], 725 nM.
Take `C[C@@H](O)[C@@H]1NC(=O)[C@H](CCCCN)NC(=O)[C@@H](Cc2c[nH]c3ccccc23)NC(=O)N(C)[C@@H](C(=O)c2ccccc2)NC(=O)[C@H](Cc2ccccc2)NC(=O)[C@@H](N)CSSC[C@@H](C(=O)O)NC(=O)[C@H](Cc2ccccc2)NC1=O` (stereo in doubt): the half-maximal inhibitory concentration (IC50) in assay [5] is over 1000 nM; in assay [1], 5.2 nM; in assay [2] it was 768 nM; in assay [3], 460 nM; in assay [4] it was 447 nM.
